Experimental data taken from ChEMBL document CHEMBL1139389, “Discovery of the Poly(ADP-ribose) polymerase (PARP) inhibitor 2-[(R)-2-methylpyrrolidin-2-yl]-1H-benzimidazole-4-carboxamide (ABT-888) for the treatment of cancer” (J Med Chem, 2009).

Experiments:
[1] = molecular target: Poly [ADP-ribose] polymerase 2 (Homo sapiens, UniProt Q9UGN5); experiment: Inhibition of human recombinant PARP2
[2] = Oral bioavailability in CD1 mouse at 10 mg/kg; type: ADME, organism-based; conditions: in vivo
Outline: (§1)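 Mouse PK: oral dose 10 mg/kg in 2.5% EtOH, 1 drop Tween-80, 25% PEG400 in PBS; iv dose 3 mg/kg in 2.5% EtOH, 5% DMSO, 1 drop Tween-80, 25% PEG400 in PBS. Oral bioavailability, iv half-life, oral AUC and Cmax derived from plasma profiles.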

[3] = Half life in CD1 mouse at 3 mg/kg, iv; type: ADME, organism-based; parameters: dose 3 mg/kg, route intravenous; conditions: in vivo; outline: as §1
[4] = AUC in CD1 mouse at 10 mg/kg, po; type: ADME, organism-based; parameters: dose 10 mg/kg, route oral; conditions: plasma; outline: as §1
[5] = Cmax in CD1 mouse at 10 mg/kg, po; type: ADME, organism-based; parameters: dose 10 mg/kg, route oral; conditions: in vivo; outline: as §1
B16-F10 [6] = experiment: Antitumor activity against mouse B16F10 cells xenografted in C57BL/6 mouse assessed as tumor volume at 50 mg/kg/day, po after 14 days; type: functional
B16-F10 [7] = experiment: Antitumor activity against mouse B16F10 cells xenografted in C57BL/6 mouse assessed as growth inhibition at 50 mg/kg/day, po after 14 days relative to control; type: functional; conditions: B16-F10, 336 h, read-out: TGI
B16-F10 [8] = experiment: Antitumor activity against mouse B16F10 cells xenografted in C57BL/6 mouse assessed as tumor volume at 50 mg/kg/day, po after 17 days; type: functional

Sequence of Poly [ADP-ribose] polymerase 2 (Q9UGN5 whole entry): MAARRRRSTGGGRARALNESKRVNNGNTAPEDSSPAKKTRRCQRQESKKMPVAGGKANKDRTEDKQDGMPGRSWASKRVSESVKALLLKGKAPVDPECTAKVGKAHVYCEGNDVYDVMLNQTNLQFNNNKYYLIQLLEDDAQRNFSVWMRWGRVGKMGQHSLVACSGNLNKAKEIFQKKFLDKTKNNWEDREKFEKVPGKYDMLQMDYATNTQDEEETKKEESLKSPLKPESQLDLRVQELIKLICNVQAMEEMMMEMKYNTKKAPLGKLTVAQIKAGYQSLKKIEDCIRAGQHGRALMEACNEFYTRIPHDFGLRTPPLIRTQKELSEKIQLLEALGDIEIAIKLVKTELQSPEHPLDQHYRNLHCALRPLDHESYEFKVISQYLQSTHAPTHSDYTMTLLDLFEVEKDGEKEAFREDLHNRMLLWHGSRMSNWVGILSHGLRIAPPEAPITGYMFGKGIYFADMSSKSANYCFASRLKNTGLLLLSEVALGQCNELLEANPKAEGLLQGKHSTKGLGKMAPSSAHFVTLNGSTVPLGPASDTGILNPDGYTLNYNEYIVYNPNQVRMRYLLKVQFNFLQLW

CC1(c2nc3c(C(N)=O)cccc3[nH]2)CCNCC1
Ki [1]: 2 nM
bioavailability [2]: 20%
half-life [3]: 1.2 h
AUC [4]: 400 ng·h/mL
Cmax [5]: 100 ng/mL

Cn1nnc2c(C(N)=O)ncn2c1=O [TEMOZOLOMIDE]
Activity (B16-F10 [6]): 1198 mm3
inhibition in vivo at 50 mg/kg/day (B16-F10 [7]): 65%
Activity (B16-F10 [8]): 2318 mm3
